Hits are enriched below; roughly 3.8% of the tested compounds scored in any of these assays.
ARNT TACC3 PPI – disrupts binding between human ARNT and TACC3; AlphaScreen His-ARNT PAS-B/GST-TACC3 binding, luminescence; TACC3 fragment carries E629A point mutation; hit rate 0.66% among 390,000; inhibition, % at 9.99 µM;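 active = mean inhibition of replicates at least 50% and at least half of replicates each reaching 50%; inconclusive = half or more replicates reach 50% but mean below 50%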
SIRT5 block – inhibitors of human sirtuin-5 desuccinylase | Q9NXA8 | Purified SirT5, succinyl-peptide AMC, trypsin-coupled fluorescence | inhibition, % at 15 µM | hit rate 1.1% among 330,000; in the data active = inhibition above about 15%; inconclusive = no clear call, values can overlap the other calls
Target sequence (Q9NXA8 whole entry, looked up): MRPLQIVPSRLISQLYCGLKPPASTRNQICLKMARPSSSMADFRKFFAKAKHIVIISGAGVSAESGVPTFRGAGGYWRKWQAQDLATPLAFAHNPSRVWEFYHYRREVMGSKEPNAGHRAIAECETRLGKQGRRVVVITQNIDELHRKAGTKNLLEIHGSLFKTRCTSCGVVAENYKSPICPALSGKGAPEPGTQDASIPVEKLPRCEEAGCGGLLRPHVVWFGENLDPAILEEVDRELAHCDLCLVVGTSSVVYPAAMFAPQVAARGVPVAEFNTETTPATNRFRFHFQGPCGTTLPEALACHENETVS
DENV2 CPE – inhibitors of DENV2 cytopathic effect. CPE inhibition, % at 9.99 µM. DENV2-infected cells, cytopathic effect rescue, plate reader. hit rate 1.7% among 350,000; in the data active = CPE inhibition above about 20%, passing the limit was not always enough; inconclusive = no clear call, values can overlap the other calls; tested in BHK-21 cells
FN deposit inh – fibronectin deposition inhibition; AID 743247; hit rate 0.086% among 350,000; AH1F fibroblasts, Alexa488-fibronectin deposition fluorescence, overnight; inhibition, % at 12.6 µM;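 active = mean inhibition across replicates of 30% or more, regardless of how many single replicates reach that level; inconclusive = mean under 30% yet at least half of replicates reach 30%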
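Measured by – fluorescence 485/525 nm · System – AH1F fibroblast monolayer, labelled fibronectin deposition · Amount – 10000 cells per well · Buffer or medium – serum-reduced DMEM (2% serum) · Doses – single dose, pinned · Also added – fluorescent fibronectin at 24 nM final · Schedule – 1 h cell attachment, overnight exposure to compound and label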
Xi reactivation – reactivates the inactive X chromosome in mouse fibroblasts; XiGFP mouse fibroblasts, % GFP-positive cells imaging, 3 d; cells co-treated with 5-aza-dC sensitizer; scaled so ellipticine positive control = 100%; activation, % at 7.58 µM; hit rate 0.055% among 360,000; AID 743238;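 active = mean normalized replicate activation at least 10% and every replicate at or above 10%; inconclusive = only one of the two criteria met; inactive = mean below 10% and not all replicates reach 10%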
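Assay system: SV40-immortalized XiGFP fibroblast cells, line 68-5-11; buffer or medium: DMEM plus 5-aza-dC sensitizer; compound: one concentration, pinned; timing: compounds 3 days, fix/stain 15 min at room temperature; benchmarks: positive control ellipticine, 6 µM final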
FGF22 binding – binders of recombinant human FGF22 by thermal shift; SYPRO orange fluorescence; percent of sucrose octasulfate shift, DMSO zero; activity (Tm shift, normalised), % at 9.99 µM; hit rate 1.5% among 340,000; AID 651658;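 active = mean Tm shift, scaled 0 neutral to 100 positive control, at about 1.3% or above, every replicate too, limit read from the data; inconclusive = no clear call, values can overlap the other calls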
Target sequence (Q9HCT0 whole entry, looked up): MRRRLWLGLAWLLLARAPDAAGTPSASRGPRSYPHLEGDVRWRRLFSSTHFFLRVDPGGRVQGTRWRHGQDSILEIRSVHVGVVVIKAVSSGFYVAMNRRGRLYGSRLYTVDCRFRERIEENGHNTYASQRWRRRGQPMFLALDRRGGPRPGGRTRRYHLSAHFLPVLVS
Numbers stand for hits; 0 = inactive; ? = inconclusive; - = not tested or not shown; ! = a repeat was not active.

SMILES | ARNT TACC3 PPI | SIRT5 block | DENV2 CPE | FN deposit inh | Xi reactivation | FGF22 binding
COCCn1c(SCC(=O)N2CCC(C)CC2)nc2c(c1=O)SCC2 | 0 | 25 | 0 | 0 | 0 | 0
Clc1ccc(CNc2ncccn2)cc1 | 0 | 0 | 0 | 0 | 0 | 0
COc1cc(/C=N/NC(=O)CCn2nnc3ccccc32)ccc1O | 0 | 0 | 0 | 0 | 0 | 0
Oc1c(C(Nc2nc3ccccc3s2)c2ccco2)ccc2cccnc12 (stereo not given) | 0 | - | - | 0 | - | -
COc1ccc(C(=O)NCCOc2cccc(Oc3ccccc3)c2)cc1OC | - | 0 | 48 | 0 | 0 | 0
Cc1ccc(NC(=S)NNc2ccc([N+](=O)[O-])cc2S(=O)(=O)Nc2ccccc2C(=O)O)cc1C | 0 | - | - | - | 0 | -
O=C(C[C@H]1CC[C@@H]2[C@H](COC[C@@H](O)CN2Cc2ccc3c(c2)OCO3)O1)Nc1ccccc1 | 0 | 0 | 0 | 0 | 0 | 0
O=C(C[C@@H]1C[C@H]2c3cc(NS(=O)(=O)c4ccc(F)cc4)ccc3O[C@H]2[C@H](CO)O1)NCC1CC1 | 0 | - | 0 | 0 | 0 | 0
COCCNC(=O)C[C@H]1CC[C@H](NC(=O)NC2CCCC2)[C@@H](CO)O1 | 0 | 0 | 0 | 0 | 0 | 0
C[C@H]1CN([C@@H](C)CO)C(=O)c2cc(NC(=O)CCN3CCOCC3)ccc2O[C@H]1CN(C)C(=O)Nc1ccc2c(c1)OCO2 | 0 | 20 | 0 | - | 0 | 0
Cc1cccc(S(=O)(=O)N(C)C[C@@H]2OCc3cn(nn3)CCCC(=O)N([C@H](C)CO)C[C@@H]2C)c1 | 0 | 0 | 0 | 0 | 0 | 0
CC(C)N(Cc1nccn1C)C(=O)CCc1nnc(CCCc2ccccc2)o1 | 0 | 0 | 0 | 0 | 0 | 44
COc1ccc(OC)c(S(=O)(=O)Oc2ccc(N)c3ccccc23)c1 | 0 | 15 | 0 | 0 | 0 | 0
O=C(Nc1ccc(C(F)(F)F)cc1)N1C[C@@H]2N[C@H](C1)C2c1ccc(-c2cccc(F)c2)cc1 (stereo not given in full) | - | 15.1! | ? | 0 | 0 | -
C=CCNC(=O)Nc1ccc(Cl)cn1 | 0 | 0 | 0 | 0 | 0 | 43
C[C@@H]1CN([C@H](C)CO)C(=O)c2c(c3ccccc3n2C)-c2ccccc2CO[C@@H]1CN(C)C(=O)c1cc(Cl)cc(Cl)c1 | - | 19 | 60 | 0 | 0 | 0
COCCN(C(=O)COC(=O)c1cc2c(s1)CCC2)c1c(N)n(Cc2ccccc2)c(=O)[nH]c1=O | 0 | 15 | 0 | - | 0 | 0
Cc1ccc(CC(=O)Nc2ccncc2)cc1 | 0 | 0 | 0 | 0 | 0 | 44
CN(C)S(=O)(=O)c1cccc(C(=O)Nc2ccccc2C(=O)NC2CC2)c1 | 0 | 0 | 54.1 | 0 | 0 | 0
Cc1ccc(N2C(=O)CC(Sc3cccs3)C2=O)cc1 (stereo not given) | 0 | 0 | 0 | 0 | 0 | 0
CC(=O)N1C[C@H]2CON(C)[C@H]2C[C@H]1c1cccc(-c2ccccc2)c1 | 0 | 0 | 0 | 0 | 0 | 0
Nc1ccn([C@@H]2O[C@H](C(=O)NCc3ccc4c(c3)OCO4)[C@@H](O)[C@H]2O)c(=O)n1 | - | 0 | 0 | 0 | 0 | 0
O=C(CCC(=O)N1CCN(S(=O)(=O)c2ccc(Cl)cc2)CC1)Nc1ccc(Cl)cc1Cl | 0 | 0 | 0 | 0 | 0 | 43
CCN1[C@@H]2c3ccc(-c4cccc(F)c4)c(=O)n3C[C@@H]2[C@@H](CO)[C@@H]1C(=O)N[C@H](C)c1ccccc1 | 0 | 27 | 0 | - | 0 | -
C[C@@H]1CN([C@H](C)CO)C(=O)c2ccccc2-c2ccccc2CO[C@H]1CN(C)S(=O)(=O)c1cccs1 | 0 | 18.1 | 0 | 0 | 0 | 0
SMILES | ARNT TACC3 PPI | SIRT5 block | DENV2 CPE | FN deposit inh | Xi reactivation | FGF22 binding
O=C(NC(=S)Nc1ccc(Cc2ccncc2)cc1)c1ccccc1F | 0 | 0 | 0 | - | 0 | 44
COC(=O)[C@]1(C)N[C@H](CN(C)C(=O)c2ccc(C(C)(C)C)cc2)[C@@H]2C(=O)N(Cc3ccccc3)C(=O)[C@@H]21 | 0 | - | 0 | 0 | 0 | 43.1
O=C(C[C@H]1CC[C@@H](NS(=O)(=O)c2cccc(F)c2)[C@@H](CO)O1)N1CCCCC1 | 0 | 0 | 0 | 0 | 0 | 0
O=C(COCC(=O)N/N=C/c1ccccc1F)N/N=C/c1ccccc1F | 0 | 0 | 0 | 0 | 0 | 0
COC(=O)[C@]1(Cc2ccccc2)N[C@H](CN(C)C(=O)Nc2ccccc2)[C@@H]2C(=O)N(Cc3ccccc3)C(=O)[C@@H]21 | 0 | 0 | 0 | 0 | 0 | 0
O=C(Nc1ccc2c(c1)OCO2)N[C@H]1CC[C@H](CCNC(=O)C2CC2)O[C@@H]1CO | 0 | 31 | 0 | 0 | 0 | 0
CCCC(=O)NC(c1ccco1)c1cc(Cl)c2cccnc2c1O (stereo not given) | 0 | - | - | - | - | -
C[C@@H]1CCCCO[C@H](CN(C)S(=O)(=O)c2cccs2)[C@@H](C)CN([C@H](C)CO)C(=O)c2cc(NC(=O)CCCCCC(=O)Nc3ccccc3N)ccc2O1 | - | 0 | 24 | - | 0 | 0
Cc1ccc(S(=O)(=O)Nc2ccc3c(c2)C(=O)N([C@H](C)CO)C[C@H](C)[C@@H](CN(C)Cc2ccc(Cl)c(Cl)c2)OCCCC[C@H](C)O3)cc1 | 0 | 28 | 0 | 0 | 0 | -
O=C(O)CCn1nnc2ccccc21 | 0 | 0 | 0 | 0 | 0 | 0
CCCNC(=O)N1CC2(C1)[C@H](c1ccccc1)[C@@H](CO)N2Cc1ccccn1 | - | 0 | 0 | - | 0 | 0
CC(=O)N1[C@H](CO)[C@H](c2ccccc2)[C@@H]1CN(C(=O)c1ccccc1F)C(C)C | - | 0 | 0 | 0 | 0 | -

Screens deposited in PubChem BioAssay by Broad Institute.
